Experimental data reported in ChEMBL document CHEMBL1122096, “Narcotic antagonistic potency of bivalent ligands which contain beta-naltrexamine. Evidence for bridging between proximal recognition sites” (1982).

Experiments:
Format in all cases: functional
Cavia porcellus [1] = species on record: Cavia porcellus; assay: Tested for the narcotic antagonistic activity by measuring the ratio of the IC50 of the ethylketazocine in the presence and in the absence in guinea pig ileum at 2*10e-8M
How it was run: (§1)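 Isolated-tissue antagonism assays: guinea pig ileum (GPI) against ethylketazocine or morphine, with antagonist at 2×10^-8 M; mouse vas deferens (MVD) against DADLE, with antagonist at 1×10^-7 M. The value is the agonist IC50 with antagonist divided by the agonist IC50 without antagonist, both measured in the same preparation, reported ± SE.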

Cavia porcellus [2] = species on record: Cavia porcellus; assay: Tested for the narcotic antagonistic activity by measuring the ratio of the IC50 of the morphine in the presence and in the absence in guinea pig ileum at 2*10e-8M; how it was run: as §1
Cavia porcellus [3] = species on record: Cavia porcellus; assay: Partial agonist activity was determined by measuring the % maximum agonist response in guinea pig ileum at 5*10e-7 M concentration of compound
Mus musculus [4] = species on record: Mus musculus; assay: Partial agonist activity by measuring the % maximum agonist response in mouse vas deferens at 1*10e-7 M concentration of compound
Mus musculus [5] = species on record: Mus musculus; assay: Tested for the narcotic antagonistic activity by measuring the ratio of the IC50 of the DADLE in the presence and in the absence in mouse vas deferens at 1*10e-7 M; how it was run: as §1
Cavia porcellus [6] = species on record: Cavia porcellus; assay: Partial agonist activity was determined by measuring the % maximum agonist response in guinea pig ileum at 1*10e-6 M concentration of compound
Mus musculus [7] = species on record: Mus musculus; assay: Partial agonist activity by measuring the % maximum agonist response in mouse vas deferens at 1*10e-6 M concentration of compound
Cavia porcellus [8] = species on record: Cavia porcellus; assay: Partial agonist activity was determined by measuring the % maximum agonist response in guinea pig ileum at 3*10e-8 M concentration of compound
Cavia porcellus [9] = species on record: Cavia porcellus; assay: Partial agonist activity was determined by measuring the % maximum agonist response in guinea pig ileum at 1*10e-8 M concentration of compound

Which results are given for Oc1ccc2c3c1O[C@H]1[C@H](NCCOCCOCCOCCOCCOCCN[C@H]4CC[C@]5(O)C6Cc7ccc(O)c8c7C5(CCN6CC5CC5)[C@@H]4O8)CC[C@@]4(O)C(C2)N(CC2CC2)CCC314?
IC50 ratio (Cavia porcellus [1]): 2.61; IC50 ratio (Cavia porcellus [2]): 5.75; Max agonist response (Cavia porcellus [3]): 60%; Max agonist response (Mus musculus [4]): 26%; IC50 ratio (Mus musculus [5]): 30.67

Which IC50 ratio (Cavia porcellus [1]) does the source give for COCCOCCOCCN[C@@H]1CC[C@@]2(O)C3Cc4ccc(O)c5c4C2(CCN3CC2CC2)[C@H]1O5 (stereo not given in full) here?
The IC50 ratio was 1.63.

And the IC50 ratio (Cavia porcellus [2])?
Its IC50 ratio is 3.45.

What about the Max agonist response (Cavia porcellus [6]) of the same compound?
Its Max agonist response is 67%.

And the Max agonist response (Mus musculus [7])?
The Max agonist response was 49%.

And the IC50 ratio (Mus musculus [5])?
The IC50 ratio was 2.09.

Cc1ccc(S(=O)(=O)OCCOCCOCCN[C@@H]2CC[C@@]3(O)C4Cc5ccc(O)c6c5C3(CCN4CC3CC3)[C@H]2O6)cc1 (stereo not given in full) was tested. Which IC50 ratio (Cavia porcellus [1]) did it give?
The IC50 ratio was 3.96.

What about the IC50 ratio (Cavia porcellus [2]) of the same compound?
The IC50 ratio was 3.78.

And the Max agonist response (Cavia porcellus [8])?
Its Max agonist response is 57%.

What about the Max agonist response (Mus musculus [4]) of the same compound?
Its Max agonist response is 27%.

And the IC50 ratio (Mus musculus [5])?
The IC50 ratio was 4.29.

Oc1ccc2c3c1O[C@H]1[C@H](NCCOCCOCCN[C@H]4CC[C@]5(O)C6Cc7ccc(O)c8c7C5(CCN6CC5CC5)[C@@H]4O8)CC[C@@]4(O)C(C2)N(CC2CC2)CCC314 was tested. Which IC50 ratio (Cavia porcellus [1]) did it give?
Its IC50 ratio is 16.91.

And the IC50 ratio (Cavia porcellus [2])?
Its IC50 ratio is 3.24.

What about the Max agonist response (Cavia porcellus [9]) of the same compound?
The Max agonist response was 10%.

What about the Max agonist response (Mus musculus [4]) of the same compound?
Its Max agonist response is 32%.

And the IC50 ratio (Mus musculus [5])?
The IC50 ratio was 7.17.
